Data published in ChEMBL document CHEMBL3621067, “Antihyperlipidemic morpholine derivatives with antioxidant activity: An investigation of the aromatic substitution” (Bioorg Med Chem, 2015).

How the values were obtained:
[1] = system: Liver; assay: Antioxidant activity in rat heat-inactivated rat hepatic microsomes assessed as inhibition of TBAR level incubated for 45 mins by spectrophotometry; type: functional; settings: 0.75 h
Summary of the method: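 Heat-inactivated liver microsomes from untreated rats (2.5 mg protein/mL, 4 mM fatty acid residues) with 0.2 mM ascorbic acid in Tris–HCl/KCl (50/150 mM, pH 7.4); compounds in DMSO, 10 μM to 1 mM. Incubated at 37 °C for 45 min; TBAR read at 535 against 600 nm. Run in duplicate; IC50 is the mean concentration giving 50% inhibition of control peroxidation.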

[2] = molecular target: T1, Squalene synthase (Rattus norvegicus) (UniProt Q02769); assay: Inhibition of squalene synthase in rat liver microsomes assessed as reduction in conversion of [3H]farnesyl pyrophosphate to squalene at 10 uM […] by liquid scintillation counting method
T1 sequence (whole entry): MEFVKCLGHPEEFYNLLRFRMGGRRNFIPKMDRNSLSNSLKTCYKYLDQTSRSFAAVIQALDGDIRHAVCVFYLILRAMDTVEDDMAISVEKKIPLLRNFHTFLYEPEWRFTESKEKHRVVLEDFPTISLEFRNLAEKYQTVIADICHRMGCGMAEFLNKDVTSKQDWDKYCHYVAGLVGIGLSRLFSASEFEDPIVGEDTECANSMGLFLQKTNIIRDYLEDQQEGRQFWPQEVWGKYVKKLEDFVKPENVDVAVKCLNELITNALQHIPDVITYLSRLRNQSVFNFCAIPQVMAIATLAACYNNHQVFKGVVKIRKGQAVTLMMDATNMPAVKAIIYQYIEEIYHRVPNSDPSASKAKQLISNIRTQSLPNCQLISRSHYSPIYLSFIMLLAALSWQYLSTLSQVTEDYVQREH

[3] = system: Rattus norvegicus; assay: Antihyperlipidemic activity in Triton WR1339-induced hyperlipidemic rat assessed as reduction in plasma total cholesterol at 56 umol/kg, ip dosed 1 hr after Triton WR1339 challenge and measured 24 hrs post dose relative to control; type: functional
Summary of the method: (§1)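 Rats given Triton WR1339 to induce acute hyperlipidemia, established 24 h later; compounds given ip at 56 μmol/kg. Animals held at 22 °C on a 12 h light/dark cycle with free chow and water. Plasma lipids measured in duplicate; values are the mean of 8–10 rats per compound, expressed as % decrease versus hyperlipidemic controls; significance by Student's test.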

[4] = system: Rattus norvegicus; assay: Antihyperlipidemic activity in Triton WR1339-induced hyperlipidemic rat assessed as reduction in plasma triglyceride level at 56 umol/kg, ip dosed 1 hr after Triton WR1339 challenge and measured 24 hrs post dose relative to control; type: functional; summary of the method: as §1
[5] = system: Rattus norvegicus; assay: Antihypercholesterolemic activity in Triton WR1339-induced hyperlipidemic rat assessed as reduction in plasma LDL-C level at 56 umol/kg, ip dosed 1 hr after Triton WR1339 challenge and measured 24 hrs post dose relative to control; type: functional
Summary of the method: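 Rats, housed at 22 °C on a 12 h light/dark cycle with free chow and water, given Triton WR1339 to induce acute hyperlipidemia (established 24 h later). Compound given ip at 56 μmol/kg. Plasma LDL measured in duplicate and expressed as % decrease versus hyperlipidemic controls; mean of 8–10 rats per compound.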

[6] = molecular target: T2, Squalene synthase (Rattus norvegicus, UniProt Q02769); assay: Inhibition of squalene synthase in rat liver microsomes assessed as reduction in conversion of [3H]farnesyl pyrophosphate to squalene incubated for 30 mins by liquid scintillation counting
T2 sequence (Q02769 whole entry): T1 sequence (whole entry)

[7] = molecular target: T1, Squalene synthase (Rattus norvegicus); assay: Inhibition of squalene synthase in rat liver microsomes assessed as reduction in conversion of [3H]farnesyl pyrophosphate to squalene at 50 uM incubated for 30 mins by liquid scintillation counting
Summary of the method: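 Rat liver microsomes (18 μg protein/mL) in 50 mM phosphate, pH 7.4, with 10 mM MgCl2 and 0.5 mM NADPH; compounds in ethanol. Preincubated 10 min at 37 °C, then started with [3H]FPP (0.5 μM, 0.27 Ci/mmol) for 10 min at 37 °C. Stopped with 15% ethanolic KOH, heated 65 °C for 30 min, extracted into petroleum ether, and squalene counted by scintillation. Run in duplicate.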

For O=[N+]([O-])c1ccc(-c2ccc(C3(O)CN4CCCCC4CO3)cc2)cc1 (stereo unspecified), the IC50 [1] was 539 µM, the inhibition [2] was 43% and the inhibition in vivo at 56 µmol/kg [3] was 59%. For the same molecule, the inhibition in vivo at 56 µmol/kg [4] was 31%.

In the case of CN1CCOC(O)(c2ccc(C3CCCCC3)cc2)C1 (stereo unspecified), the IC50 [1] is reported as 190 µM, the inhibition [2] is reported as 0% and the inhibition in vivo at 56 µmol/kg [3] is reported as 44%. For the same molecule, the inhibition in vivo at 56 µmol/kg [5] was 36%, the inhibition in vivo at 56 µmol/kg [4] was 34% and the IC50 [6] was > 100 µM.

OC1(c2ccc3c(ccc4ccccc43)c2)CN2CCCCC2CO1 (stereo unspecified) was tested, and the IC50 [1] was 198 µM, the inhibition [2] was 87% and the inhibition in vivo at 56 µmol/kg [3] was 40%. For the same molecule, the inhibition in vivo at 56 µmol/kg [5] was 53%, the inhibition in vivo at 56 µmol/kg [4] was 66% and the IC50 [6] was 0.7 µM.

Molecule CN1CCOC(O)(c2ccc(-c3ccc([N+](=O)[O-])cc3)cc2)C1 (stereo unspecified) has an IC50 [1] of 73 µM, an inhibition [2] of 29% and an inhibition in vivo at 56 µmol/kg [3] of 41%. The inhibition in vivo at 56 µmol/kg [4] was 44%.

OC1(c2ccc(-c3nccs3)cc2)CN2CCCCC2CO1 (stereo unspecified) showed an IC50 [1] of 1000 µM, an inhibition [7] of 35% and an inhibition in vivo at 56 µmol/kg [3] of 21%. The inhibition in vivo at 56 µmol/kg [4] was 58%.

Molecule CN1CCOC(O)(c2ccc(-c3nccs3)cc2)C1 (stereo unspecified) has an inhibition [7] of 30%.

CCC(C)(C)C(=O)O[C@H]1C[C@@H](C)C=C2C=C[C@H](C)[C@H](CC[C@@H]3C[C@@H](O)CC(=O)O3)[C@H]21 [SIMVASTATIN] was tested, and the inhibition in vivo at 56 µmol/kg [3] was 75%, the inhibition in vivo at 56 µmol/kg [5] was 70% and the inhibition in vivo at 56 µmol/kg [4] was 0%.

Work on CN1CC(O)(c2ccc(-c3ccc(O)cc3)cc2)OC2CCCCC21 (stereo unspecified) yielded an IC50 [1] of 135 µM, an inhibition [2] of 61% and an inhibition in vivo at 56 µmol/kg [3] of 54%. The inhibition in vivo at 56 µmol/kg [4] was 48%.

CN1CC(O)(c2ccc(-c3ccc(C(C)(C)C)cc3)cc2)OC2CCCCC21 (stereo unspecified) was tested, and the IC50 [1] was 214 µM, the inhibition [2] was 67% and the inhibition in vivo at 56 µmol/kg [3] was 17%. It also gave an inhibition in vivo at 56 µmol/kg [4] of 15%.

With CC(C)(C)c1ccc(-c2ccc(C3(O)CN4CCCCC4CO3)cc2)cc1 (stereo unspecified) the IC50 [1] was 410 µM, the inhibition [2] was 40% and the inhibition in vivo at 56 µmol/kg [3] was 64%. For the same molecule, the inhibition in vivo at 56 µmol/kg [4] was 59%.

For Oc1ccc(-c2ccc(C3(O)CN4CCCCC4CO3)cc2)cc1 (stereo unspecified), the IC50 [1] was 134 µM, the inhibition [2] was 7% and the inhibition in vivo at 56 µmol/kg [3] was 40%. It also gave an inhibition in vivo at 56 µmol/kg [4] of 43%.

With CN1CCOC(O)(c2ccc3c(ccc4ccccc43)c2)C1 (stereo unspecified) the IC50 [1] was 174 µM, the inhibition [2] was 48% and the inhibition in vivo at 56 µmol/kg [3] was 58%. It also gave an inhibition in vivo at 56 µmol/kg [5] of 52%, an inhibition in vivo at 56 µmol/kg [4] of 69% and an IC50 [6] of 8.8 µM.

Work on CN1CC(O)(c2ccc(-c3nccs3)cc2)OC2CCCCC21 (stereo unspecified) yielded an inhibition [7] of 29%.

CN1CC(O)(c2ccc3c(ccc4ccccc43)c2)OC2CCCCC21 (stereo unspecified) gave an IC50 [1] of 191 µM, an inhibition [2] of 76% and an inhibition in vivo at 56 µmol/kg [3] of 49%. It also gave an inhibition in vivo at 56 µmol/kg [5] of 20%, an inhibition in vivo at 56 µmol/kg [4] of 59% and an IC50 [6] of 5.5 µM.

Work on OC1(c2ccc(C3CCCCC3)cc2)CN2CCCCC2CO1 (stereo unspecified) yielded an IC50 [1] of 700 µM, an inhibition [2] of 9% and an inhibition in vivo at 56 µmol/kg [3] of 80%. It also gave an inhibition in vivo at 56 µmol/kg [5] of 62%, an inhibition in vivo at 56 µmol/kg [4] of 70% and an IC50 [6] of 80 µM.

CN1CC(O)(c2ccc(-c3ccc([N+](=O)[O-])cc3)cc2)OC2CCCCC21 (stereo unspecified) showed an IC50 [1] of 57 µM, an inhibition in vivo at 56 µmol/kg [3] of 62% and an inhibition in vivo at 56 µmol/kg [4] of 20%.

With CN1CCOC(O)(c2ccc(-c3ccc(C(C)(C)C)cc3)cc2)C1 (stereo unspecified) the IC50 [1] was 91 µM, the inhibition [2] was 61% and the inhibition in vivo at 56 µmol/kg [3] was 45%. For the same molecule, the inhibition in vivo at 56 µmol/kg [4] was 47%.

In the case of CN1CC(O)(c2ccc(C3CCCCC3)cc2)OC2CCCCC21 (stereo unspecified), the IC50 [1] is reported as 180 µM, the inhibition [2] is reported as 18% and the inhibition in vivo at 56 µmol/kg [3] is reported as 51%. The inhibition in vivo at 56 µmol/kg [5] was 23%, the inhibition in vivo at 56 µmol/kg [4] was 20% and the IC50 [6] was 42 µM.
